Experimental data as given in ChEMBL document CHEMBL1250498, “Design, synthesis and pro-apoptotic antitumour properties of indole-based 3,5-disubstituted oxadiazoles” (Eur J Med Chem, 2010).

Columns and labels:
[1] = tested on: Jurkat; test: Anticancer activity against human Jurkat cells after 72 hrs by WST-1 assay; format: functional, cell-based
Summary of the method: (§1)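 Cells grown in DMEM with 2 mM L-glutamine, 10% FBS, 2.5% horse serum, penicillin and streptomycin, 37 °C, 5% CO2. Seeded at 2 × 10³/well, exposed 72 h to 0.1–50 µM (DMSO ≤0.2% in medium). WST-1 formazan absorbance read at 450 nm. Inhibition taken as % absorbance reduction versus control; IC50 from non-linear least-squares fit. Triplicate, independent experiments averaged.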

[2] = Anticancer activity against human COLO320 cells after 72 hrs by WST-1 assay; format: functional, cell-based; conditions: COLO 320, 72 h; summary of the method: as §1
[3] = tested on: MIA PaCa-2; test: Anticancer activity against human MIAPaCa2 cells after 72 hrs by WST-1 assay; format: functional, cell-based; conditions: MIA PaCa-2, 72 h; summary of the method: as §1
[4] = tested on: MCF7; test: Anticancer activity against human MCF7 cells after 72 hrs by WST-1 assay; format: functional, cell-based; conditions: MCF7, 72 h; summary of the method: as §1
[5] = tested on: MIA PaCa-2; test: Induction of apoptosis in human MIAPaCa2 cells assessed as increase in caspase 3/7 activation at 100 uM after 24 hrs by spectrophotometry relative to control; format: functional
Summary of the method: (§2)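 Seeded at 7 × 10³/well and dosed 100 µM for 24 h. Caspase-3/7 substrate then added; fluorescence read with excitation 485 nm and emission 530 nm. Result given as the ratio of treated-cell signal to untreated vehicle-only cells.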

[6] = tested on: MIA PaCa-2; test: Induction of apoptosis in human MIAPaCa2 cells assessed as increase in intraneucleosomal DNA fragmentation at 100 uM after 24 hrs by ELISA relative to control; format: functional
Summary of the method: (§3)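 Dosed at 100 µM for 24 h. Trypsin-harvested cells pooled with detached cells. Cytoplasmic histone-associated DNA fragments (released nucleosomes) measured by sandwich ELISA using a mouse monoclonal anti-DNA/histone antibody. Given as fold over untreated control; duplicate, mean ± SEM.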

[7] = tested on: COLO 320; test: Induction of apoptosis in human COLO320 cells assessed as increase in intraneucleosomal DNA fragmentation at 100 uM after 24 hrs by ELISA relative to control; format: functional; summary of the method: as §3
[8] = tested on: COLO 320; test: Induction of apoptosis in human COLO320 cells assessed as increase in caspase 3/7 activation at 100 uM after 24 hrs by spectrophotometry relative to control; format: functional; summary of the method: as §2

SMILES | IC50 [1] [µM] | IC50 [2] [µM] | IC50 [3] [µM] | IC50 [4] [µM] | fold change (FC) [5] | fold change (FC) [6] | fold change (FC) [7] | fold change (FC) [8]
Cc1noc(-c2cc3ccccc3[nH]2)n1 | > 50 | 11.8 | 30.5 | > 50 | – | – | – | –
COc1ccc2[nH]c(-c3nc(C)no3)cc2c1 | 19.9 | 10.4 | > 50 | 16.7 | – | – | – | –
Cc1noc(-c2cc3cc(F)ccc3[nH]2)n1 | 22.9 | 18.1 | 19.4 | 12.4 | 1.3 | 7.3 | 1 | 1.5
Cc1noc(-c2cc3cc(Cl)ccc3[nH]2)n1 | 21.6 | 19.5 | > 50 | 34.4 | – | – | – | –
c1ccc(-c2noc(-c3cc4ccccc4[nH]3)n2)cc1 | > 50 | 12 | 22 | 45.7 | 1.2 | 1.4 | 2.5 | 3.1
Nc1noc(-c2cc3ccccc3[nH]2)n1 | > 50 | 27.7 | 18.7 | > 50 | – | – | – | –
COc1ccc2[nH]c(-c3nc(-c4ccccc4)no3)cc2c1 | > 50 | 18.7 | 32.6 | > 50 | – | – | – | –
Oc1ccc2[nH]c(-c3nc(-c4ccccc4)no3)cc2c1 | 26.9 | 15.7 | 13 | 26 | 0.7 | 7.3 | 4.3 | 3.6
Fc1ccc2[nH]c(-c3nc(-c4ccccc4)no3)cc2c1 | 33.8 | 10.8 | 33.6 | 35 | 1.2 | 6.9 | 5.3 | 4.4
O=[N+]([O-])c1ccc2[nH]c(-c3nc(-c4ccccc4)no3)cc2c1 | > 50 | 12.5 | > 50 | > 50 | – | – | – | –
Clc1ccc2[nH]c(-c3nc(-c4ccccc4)no3)cc2c1 | > 50 | 16.5 | 23.1 | 29.1 | 1.9 | 1.9 | 2.1 | 1.3
Clc1ccc(-c2noc(-c3cc4ccccc4[nH]3)n2)cc1 | > 50 | 13.9 | 19.2 | > 50 | 1.2 | 1 | 3 | 0.3
COc1ccc2[nH]c(-c3nc(-c4ccc(Cl)cc4)no3)cc2c1 | > 50 | 12.8 | 22.7 | > 50 | 10.1 | 1.2 | 1.8 | 4.5
Fc1ccc2[nH]c(-c3nc(-c4ccc(Cl)cc4)no3)cc2c1 | > 50 | > 50 | > 50 | > 50 | – | – | – | –
O=[N+]([O-])c1ccc2[nH]c(-c3nc(-c4ccc(Cl)cc4)no3)cc2c1 | > 50 | 7.7 | 17.6 | > 50 | 23.9 | 2.7 | 1.8 | 6.4
Clc1ccc(-c2noc(-c3cc4cc(Cl)ccc4[nH]3)n2)cc1 | > 50 | 25 | > 50 | > 50 | – | – | – | –
Cn1c(-c2nc(-c3ccc(Cl)cc3)no2)cc2cc(Cl)ccc21 | > 50 | 16.9 | > 50 | > 50 | – | – | – | –
COc1ccc(-c2noc(-c3cc4ccccc4[nH]3)n2)cc1 | > 50 | 27.7 | > 50 | > 50 | – | – | – | –
COc1ccc(-c2noc(-c3cc4ccccc4n3C)n2)cc1 | > 50 | > 50 | 23.1 | > 50 | – | – | – | –
COc1ccc(-c2noc(-c3cc4cc(OC)ccc4[nH]3)n2)cc1 | > 50 | 28.3 | 5.6 | > 50 | 2 | 1.9 | 1.2 | 1.1
COc1ccc(-c2noc(-c3cc4cc(F)ccc4[nH]3)n2)cc1 | > 50 | 14.8 | 10.3 | > 50 | 5 | 2.2 | 1.4 | 2.1
COc1ccc(-c2noc(-c3cc4cc(Cl)ccc4[nH]3)n2)cc1 | > 50 | 9.6 | 7.8 | > 50 | 1.4 | 1.4 | 1.2 | 4.2
FC(F)(F)c1ccc(-c2noc(-c3sccc3Cl)n2)cc1 | > 50 | 1.2 | > 50 | > 50 | – | – | – | –
